≈ marks a conversion by molar mass, not a printed value. Entries after “also recorded” stand apart in the source; their conditions may differ. Read-outs that look alike come from different tables or passages of the source.
Legend:
Format in all cases: cell-based
[1] = tested on: HeLa cells; assay: cytotoxicity in uninfected HeLa cells; conditions: HeLa cell cultures, microscopically detectable alteration of cell morphology
Method in brief: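 Uninfected HeLa cells were treated with serial dilutions of test compound, run in parallel with the CPE-reduction antiviral assay. Minimum cytotoxic concentration was the lowest concentration causing microscopically detectable alteration of normal cell morphology. CC50 was the 50% cytotoxic concentration, measured as cell viability by the colorimetric formazan-based MTS assay.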

[2] = tested on: Staphylococcus aureus; assay: MIC by tube dilution, S. aureus; conditions: 24 h, read-out: pMICsa (Eq. (1)) Obs.
Method in brief: (§1)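 Tube-dilution MIC. Test compound was dissolved in DMSO at 100 μg/mL, then serially diluted in double-strength nutrient broth (I.P.). Tubes were incubated at 37 °C for 24 h. MIC was the lowest concentration that inhibited microbial growth. MIC values were converted to pMIC for QSAR.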

[3] = tested on: Bacillus subtilis; assay: MIC by tube dilution, B. subtilis; conditions: 24 h, read-out: pMICbs (Eq. (2)) Obs.
Method in brief: as §1

[4] = tested on: Escherichia coli; assay: MIC by tube dilution, E. coli; conditions: 24 h, read-out: pMICec (Eq. (3)) Obs.
Method in brief: as §1

[5] = tested on: Candida albicans; assay: MIC by tube dilution, C. albicans; conditions: 48 h
[6] = tested on: S. aureus, B. subtilis, E. coli, C. albicans and A. niger; assay: average antimicrobial activity
Method in brief: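 Tube-dilution MIC with test compound dissolved in DMSO at 100 μg/mL. Bacteria grew in double-strength nutrient broth at 37 °C for 24 h. C. albicans grew in Sabouraud dextrose broth at 37 °C for 48 h, and A. niger in the same broth at 25 °C for 7 days. MIC was the lowest growth-inhibiting concentration, converted to pMIC. pMICam = mean of the five pMIC values.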

[7] = tested on: Vesicular stomatitis virus
[8] = tested on: B. subtilis; assay: MBC determination, B. subtilis; conditions: static when MBC 3-fold higher than MIC
Method in brief: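 100 μL of culture from each tube that stayed clear in the MIC test was subcultured on fresh medium. MBC was the lowest compound concentration producing a 99.9% end-point reduction.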

[9] = read-out: pMICca (Eq. (4)) Obs.
[10] = read-out: pMICam (Eq. (9)) Obs.
[11] = read-out: pMICam MLR (Eq. (10)) Obs.

Compound	Cytotoxicity Minimum cytotoxic conc. [1]	MIC [2] [µM]	MIC [3] [µM]	MIC [4] [µM]	MIC [5, 9] [µM]	MIC [6, 10] [µM]	MIC [6, 11] [µM]	antiviral activity against Vesicular stomatitis virus (VSV), in words [7]	MIC ([5]; read-out: pMICca) [µM]	bacteriostatic/bactericidal action against B. subtilis [8]
Nc1ncnc2c1ncn2C[C@H](O)CO [(S)-DHPA, reference compound]	>250 µM	–	–	–	–	–	–	–	–	–
CCCCCCCCCCCC(=O)N/N=C/c1ccccc1 [Compound 1]	–	41.7 (≈ 12.6 µg/mL)	50.1 (≈ 15.2 µg/mL)	41.7 (≈ 12.6 µg/mL)	61.7 (≈ 18.6 µg/mL)	50.1 (≈ 15.2 µg/mL)	50.1 (≈ 15.2 µg/mL)	–	–	–
CCCCCCCCCCCCCC(=O)N/N=C/c1ccccc1 [Compound 2]	–	38 (≈ 12.6 µg/mL)	38 (≈ 12.6 µg/mL)	43.7 (≈ 14.4 µg/mL)	57.5 (≈ 19 µg/mL)	45.7 (≈ 15.1 µg/mL)	45.7 (≈ 15.1 µg/mL)	–	–	–
CCCCCCCCCCCCCCCC(=O)N/N=C/c1ccccc1 [Compound 3]	–	34.7 (≈ 12.4 µg/mL)	34.7 (≈ 12.4 µg/mL)	31.6 (≈ 11.3 µg/mL)	17.4 (≈ 6.23 µg/mL)	38.9 (≈ 13.9 µg/mL)	38.9 (≈ 13.9 µg/mL)	–	–	–
CCCCCCCCCCCCCCCCCC(=O)N/N=C/c1ccccc1 [Compound 4]	–	32.4 (≈ 12.5 µg/mL)	32.4 (≈ 12.5 µg/mL)	16.2 (≈ 6.27 µg/mL)	8.13 (≈ 3.14 µg/mL)	24.5 (≈ 9.49 µg/mL)	24.5 (≈ 9.49 µg/mL)	–	–	–
C/C=C/C=C/C(=O)N/N=C/c1ccccc1 [Compound 5]	–	58.9 (≈ 12.6 µg/mL)	58.9 (≈ 12.6 µg/mL)	58.9 (≈ 12.6 µg/mL)	117 (≈ 25.2 µg/mL)	58.9 (≈ 12.6 µg/mL)	58.9 (≈ 12.6 µg/mL)	–	–	–
O=C(/C=C/c1ccccc1)N/N=C/c1ccccc1 [Compound 6]	–	50.1 (≈ 12.5 µg/mL)	50.1 (≈ 12.5 µg/mL)	50.1 (≈ 12.5 µg/mL)	12.6 (≈ 3.15 µg/mL)	33.1 (≈ 8.29 µg/mL)	33.1 (≈ 8.29 µg/mL)	–	–	–
Cc1cccc(C(=O)N/N=C/c2ccccc2)c1 [Compound 7]	–	52.5 (≈ 12.5 µg/mL)	52.5 (≈ 12.5 µg/mL)	52.5 (≈ 12.5 µg/mL)	13.2 (≈ 3.14 µg/mL)	34.7 (≈ 8.26 µg/mL)	34.7 (≈ 8.26 µg/mL)	–	–	–
Cc1ccc(C(=O)N/N=C/c2ccccc2)cc1 [Compound 8]	–	52.5 (≈ 12.5 µg/mL)	52.5 (≈ 12.5 µg/mL)	52.5 (≈ 12.5 µg/mL)	45.7 (≈ 10.9 µg/mL)	38.9 (≈ 9.27 µg/mL)	38.9 (≈ 9.27 µg/mL)	–	–	–
COc1cc(OC)cc(C(=O)N/N=C/c2ccccc2)c1 [Compound 9]	100 µg/mL	43.7 (≈ 12.4 µg/mL)	43.7 (≈ 12.4 µg/mL)	43.7 (≈ 12.4 µg/mL)	11 (≈ 3.12 µg/mL)	28.8 (≈ 8.2 µg/mL)	28.8 (≈ 8.2 µg/mL)	active; also recorded: antiviral potential	–	–
O=C(N/N=C/c1ccccc1)c1cc([N+](=O)[O-])cc([N+](=O)[O-])c1 [Compound 10]	–	39.8 (≈ 12.5 µg/mL)	39.8 (≈ 12.5 µg/mL)	39.8 (≈ 12.5 µg/mL)	20 (≈ 6.27 µg/mL)	30.2 (≈ 9.49 µg/mL)	30.2 (≈ 9.49 µg/mL)	–	20 (≈ 6.27 µg/mL)	–
CCCCCCCCCCCC(=O)N/N=C/c1ccccc1Cl [Compound 11]	–	37.2 (≈ 12.5 µg/mL)	37.2 (≈ 12.5 µg/mL)	15.8 (≈ 5.34 µg/mL)	18.6 (≈ 6.27 µg/mL)	27.5 (≈ 9.28 µg/mL)	27.5 (≈ 9.28 µg/mL)	–	–	–
CCCCCCCCCCCCCC(=O)N/N=C/c1ccccc1Cl [Compound 12]	–	33.9 (≈ 12.4 µg/mL)	33.9 (≈ 12.4 µg/mL)	33.9 (≈ 12.4 µg/mL)	75.9 (≈ 27.7 µg/mL)	46.8 (≈ 17.1 µg/mL)	46.8 (≈ 17.1 µg/mL)	–	–	–
CCCCCCCCCCCCCCCC(=O)N/N=C/c1ccccc1Cl [Compound 13]	–	31.6 (≈ 12.4 µg/mL)	32.4 (≈ 12.7 µg/mL)	31.6 (≈ 12.4 µg/mL)	7.94 (≈ 3.12 µg/mL)	26.9 (≈ 10.6 µg/mL)	26.9 (≈ 10.6 µg/mL)	–	–	active bactericidal agents
CCCCCCCCCCCCCCCCCC(=O)N/N=C/c1ccccc1Cl [Compound 14]	–	29.5 (≈ 12.4 µg/mL)	29.5 (≈ 12.4 µg/mL)	29.5 (≈ 12.4 µg/mL)	14.8 (≈ 6.23 µg/mL)	28.8 (≈ 12.1 µg/mL)	28.8 (≈ 12.1 µg/mL)	–	–	active bactericidal agents
C/C=C/C=C/C(=O)N/N=C/c1ccccc1Cl [Compound 15]	–	50.1 (≈ 12.5 µg/mL)	50.1 (≈ 12.5 µg/mL)	50.1 (≈ 12.5 µg/mL)	25.1 (≈ 6.25 µg/mL)	39.8 (≈ 9.9 µg/mL)	39.8 (≈ 9.9 µg/mL)	–	–	–
O=C(/C=C/c1ccccc1)N/N=C/c1ccccc1Cl [Compound 16]	–	43.7 (≈ 12.4 µg/mL)	43.7 (≈ 12.4 µg/mL)	43.7 (≈ 12.4 µg/mL)	17.4 (≈ 4.95 µg/mL)	30.2 (≈ 8.6 µg/mL)	30.2 (≈ 8.6 µg/mL)	–	17.4 (≈ 4.95 µg/mL)	–
Cc1cccc(C(=O)N/N=C/c2ccccc2Cl)c1 [Compound 17]	–	45.7 (≈ 12.5 µg/mL)	45.7 (≈ 12.5 µg/mL)	45.7 (≈ 12.5 µg/mL)	45.7 (≈ 12.5 µg/mL)	42.7 (≈ 11.6 µg/mL)	42.7 (≈ 11.6 µg/mL)	–	–	–
Cc1ccc(C(=O)N/N=C/c2ccccc2Cl)cc1 [Compound 18]	–	45.7 (≈ 12.5 µg/mL)	45.7 (≈ 12.5 µg/mL)	45.7 (≈ 12.5 µg/mL)	24.5 (≈ 6.69 µg/mL)	35.5 (≈ 9.68 µg/mL)	35.5 (≈ 9.68 µg/mL)	–	24.5 (≈ 6.69 µg/mL)	–
COc1cc(OC)cc(C(=O)N/N=C/c2ccccc2Cl)c1 [Compound 19]	100 µg/mL	38.9 (≈ 12.4 µg/mL)	38.9 (≈ 12.4 µg/mL)	38.9 (≈ 12.4 µg/mL)	9.77 (≈ 3.12 µg/mL)	27.5 (≈ 8.78 µg/mL)	27.5 (≈ 8.78 µg/mL)	active; also recorded: antiviral potential	–	–
O=C(N/N=C/c1ccccc1Cl)c1cc([N+](=O)[O-])cc([N+](=O)[O-])c1 [Compound 20]	–	35.5 (≈ 12.4 µg/mL)	35.5 (≈ 12.4 µg/mL)	35.5 (≈ 12.4 µg/mL)	8.91 (≈ 3.11 µg/mL)	25.1 (≈ 8.76 µg/mL)	25.1 (≈ 8.76 µg/mL)	–	–	–
NC(=O)c1ncn([C@@H]2O[C@H](CO)[C@@H](O)[C@H]2O)n1 [Ribavirin, reference compound]	>250 µM	–	–	–	–	–	–	–	–	–
